Measurements pooled from the literature.
Each line is one published result; the experiments were not run side by side.
Effect on: cell growth or viability

For `COc1cc(C2C3=C(COC3=O)N(CCO)c3cc4c(cc32)CCC4)cc(OC)c1OC` (stereo not shown), the IC50 was 0.1 µM (MDA-MB-468; ATP luminescence; 48 h).
For `OCn1ccnc1`, the IC50 was over 800 µM (BEAS-2B; MTT; 24 h).
For `C/C(=N\C1CCCCC1/N=C(\C)c1c(O)c2ccccc2oc1=O)c1c(O)c2ccccc2oc1=O` (stereo not shown), the IC50 was 5.46 µM (BEAS-2B; MTT; 48 h).
`Fc1ccc2c(-c3nnc(Cc4ccccc4)[nH]3)nn(Cc3ccc(Cl)cc3Cl)c2c1` gave an IC50 of 584 µM (human Fibroblast; 48 h).
`OC1CCN(c2ccc(/C=N/NC(=S)Nc3ccc(F)cc3)cc2)CC1` gave an IC50 of 29.1 µM (BEAS-2B; MTT; 24 h).
`Cc1nnc(-c2nn(Cc3ccc(Cl)cc3Cl)c3ccccc23)o1` has an IC50 of 97.5 µM (human Fibroblast; 48 h).
`OC1CCN(c2ccc(/C=N/NC(=S)Nc3ccc(Br)cc3)cc2)CC1` gave an IC50 of 19.8 µM (BEAS-2B; MTT; 24 h).
The IC50 of `CC1c2ccccc2CCN1c1ccc(CO)c(Cl)c1` (stereo not shown) is reported as under 0.2 µM (RBE; ATP luminescence).
The IC50 of `C/C(=N\C(=N)/N=C(\C)c1c(O)c2ccccc2oc1=O)c1c(O)c2ccccc2oc1=O` is reported as 44.5 µM (BEAS-2B; MTT; 48 h).
The IC50 of `NCc1ccc(-c2nn(Cc3ccccc3)c3ccccc23)o1` is reported as 2.4 µM (RBE; ATP luminescence).
`OC1CCN(c2ccc(/C=N/NC(=S)NCc3ccc(Cl)cc3)cc2)CC1` gave an IC50 of 13.4 µM (BEAS-2B; MTT; 24 h).
`CCOC(=O)c1c(C)nc2ccc(-c3ccc(F)cc3F)cc2c1O` has an IC50 of 8 µM (MDA-MB-468; MTT; 48 h).
`COc1cccc(Cn2nc(-c3ccc(CO)o3)c3ccccc32)c1` gave an IC50 of 0.468 µM (RBE; ATP luminescence).
`CC(=O)N1CCC(Nc2cc(C(=O)NC[C@H](O)CN3CCc4ccccc4C3)ncn2)CC1` has an IC50 of over 100 µM (MDA-MB-435S; CCK-8; 72 h).
With `Cc1nc2ccc(-c3cccc(F)c3)cc2c(O)c1C(=O)O` the IC50 was at least 100 µM (MDA-MB-468; MTT; 48 h).
For `COc1cccc2c1C(=O)c1c(O)c3c(c(O)c1C2=O)C[C@@](O)(C(=O)CO)C[C@@H]3O[C@H]1C[C@H](N)[C@H](O)[C@H](C)O1`, the IC50 was 0.256 µM (SGC-7901; 96 h).
`Fc1ccc2c(-c3ncc(-c4ccccc4)o3)nn(Cc3ccccc3)c2c1` gave an IC50 of 198 µM (human Fibroblast; 48 h).
The IC50 of `c1ccc2c(c1)ncn2Cn1cncn1` is reported as 264 µM (BEAS-2B; MTT; 24 h).
`CC(O)c1ccc(-c2nn(Cc3ccccc3)c3ccccc23)o1` (stereo not shown) has an IC50 of 6.92 µM (RBE; ATP luminescence).
With `CCOC(=O)c1c(C)nc2ccc(-c3ccc(OCc4ccccc4)c(F)c3)cc2c1O` the IC50 was 2 µM (MDA-MB-468; MTT; 48 h).
`C/C(=N\c1nc(N)nc(/N=C(\C)c2c(O)c3ccccc3oc2=O)n1)c1c(O)c2ccccc2oc1=O` has an IC50 of 64.3 µM (BEAS-2B; MTT; 48 h).
`Clc1ccc(Cn2nc(-c3nc(-c4ccccc4)no3)c3ccccc32)c(Cl)c1` gave an IC50 of 164 µM (human Fibroblast; 48 h).
With `Cc1cnc(Cn2nc(-c3ccc(CO)o3)c3ccccc32)s1` the IC50 was 1.05 µM (RBE; ATP luminescence).
`CNC(=O)c1cc(Oc2ccc(NC(=O)Nc3ccc(Cl)c(C(F)(F)F)c3)cc2)ccn1` gave an IC50 of 15.8 µM (BEAS-2B; MTT; 24 h).
For `CCOC(=O)c1c(C)nc2ccc(-c3cccc(F)c3)cc2c1O`, the IC50 was 4 µM (MDA-MB-468; MTT; 48 h).
`Cc1ccc(Cn2nc(-c3ccc(CO)o3)c3ccccc32)cc1` gave an IC50 of 1.7 µM (RBE; ATP luminescence).
The IC50 of `CN1CCC(NC2CCc3[nH]c4c(C(N)=O)ccc(-c5ccccc5Cl)c4c3C2)CC1` (stereo not shown) is reported as 0.0172 µM (SGC-7901; 96 h).
For `CC(=O)ON=C1C=CC(=C(C#N)c2ccccc2)C=C1`, the IC50 was 25.9 µg/mL (human Fibroblast; MTT; 24 h).
With `C/C(=N\N=C(/C)c1c(O)c2ccccc2oc1=O)c1c(O)c2ccccc2oc1=O` the IC50 was 29.6 µM (BEAS-2B; MTT; 48 h).
`COc1ccc(NC(=S)N/N=C/c2ccc(N3CCC(O)CC3)cc2)cc1` gave an IC50 of 17.5 µM (BEAS-2B; MTT; 24 h).
`OCc1ccc(N2CCc3cccc(F)c3C2)cc1Cl` has an IC50 of under 0.2 µM (RBE; ATP luminescence).
With `c1ccc(Cn2nc(-c3nc(-c4ccccc4)n[nH]3)c3ccccc32)cc1` the IC50 was 72.6 µM (human Fibroblast; 48 h).
For `OCc1ccc(-c2nn(Cc3ccccc3)c3ncccc23)o1`, the IC50 was 15.5 µM (RBE; ATP luminescence).
With `Fc1ccc2c(-c3nnc(Cc4ccccc4)s3)nn(Cc3ccc(Cl)cc3Cl)c2c1` the IC50 was 191 µM (human Fibroblast; 48 h).
For `CCc1nc(C(N)=O)c(Nc2ccc(N3CCC(N4CCN(C)CC4)CC3)c(OC)c2)nc1NC1CCOCC1`, the IC50 was 0.025 µM (MV4-11; resazurin).
The IC50 of `COc1ccc2c(-c3nc(-c4ccccc4)no3)nn(Cc3ccncc3)c2c1` is reported as 123 µM (human Fibroblast; 48 h).
`Cc1nc2ccc(-c3ccc(F)c(F)c3)cc2c(O)c1C(=O)O` has an IC50 of at least 100 µM (MDA-MB-468; MTT; 48 h).
